Experimental data published in ChEMBL document CHEMBL3244113, “Antimycotic imidazoles. part 4. Synthesis and antifungal activity of ketoconazole, a new potent orally active broad-spectrum antifungal agent” (1979).
Active and inactive are the calls of the source. The calls are words filed in the database; no cut-off is given here.

Experiments:
[1] = system: Candida tropicalis; assay: Antifungal activity against Candida tropicalis assessed as growth inhibition in sabouraud broth after 14 days in presence of 10% inactivated bovine serum; type: functional
How it was run: (§1)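 Broth dilution in Sabouraud broth, with or without 10% inactivated bovine serum, incubated 14 days. Read-out: concentration (µg/mL) giving complete or marked inhibition of growth. Tested in preliminary experiments.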

[2] = system: Candida albicans; assay: Antifungal activity against Candida albicans assessed as growth inhibition in sabouraud broth after 14 days in presence of 10% inactivated bovine serum; type: functional; how it was run: as §1
[3] = system: Aspergillus fumigatus; assay: Antifungal activity against Aspergillus fumigatus assessed as growth inhibition in sabouraud broth after 14 days in presence of 10% inactivated bovine serum; type: functional
[4] = system: Sporothrix schenckii; assay: Antifungal activity against Sporothrix schenckii assessed as growth inhibition in sabouraud broth after 14 days in presence of 10% inactivated bovine serum; type: functional; how it was run: as §1
[5] = system: Candida albicans; assay: Antifungal activity against Candida albicans B2630 infected in ovariectomized and hysterectomized Wistar rat vaginal candidosis model at 1.25 mg/kg, po for 14 days by prophylactic treatment; type: functional, organism-based; design: dose 1.25 mg/kg
How it was run: (§2)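 Female Wistar rats (100 g) were ovariectomized and hysterectomized under thalamonal anaesthesia. From 3 weeks later, and weekly thereafter, each received oestradiol undecanoate 100 µg in sesame oil s.c. Pseudooestrus was confirmed by vaginal smear. Rats were infected intravaginally with 8×10^5 C. albicans B 2630 cells in 0.2 mL saline. Compound in PEG 200 was given daily by gavage from the day of infection. Vaginal swab smears were taken on days 7, 11 and 14. Read-out: negative animals/total.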

[6] = system: Candida albicans; assay: Antifungal activity against Candida albicans B2630 infected in ovariectomized and hysterectomized Wistar rat vaginal candidosis model at 2.5 mg/kg, po for 14 days by prophylactic treatment; type: functional, organism-based; design: dose 2.5 mg/kg; how it was run: as §2
[7] = system: Candida albicans; assay: Antifungal activity against Candida albicans B2630 infected in ovariectomized and hysterectomized Wistar rat vaginal candidosis model at 5 mg/kg, po for 14 days by prophylactic treatment; type: functional; how it was run: as §2
[8] = system: Candida albicans; assay: Antifungal activity against Candida albicans B2630 infected in ovariectomized and hysterectomized Wistar rat vaginal candidosis model at 2.5 mg/kg, po for 11 days by prophylactic treatment; type: functional, organism-based; design: dose 2.5 mg/kg
[9] = system: Candida albicans; assay: Antifungal activity against Candida albicans B2630 infected in ovariectomized and hysterectomized Wistar rat vaginal candidosis model at 5 mg/kg, po for 5 days by prophylactic treatment; type: functional, organism-based; design: dose 5 mg/kg
[10] = system: Candida albicans; assay: Antifungal activity against Candida albicans B2630 infected in guinea pig cutaneous candidosis model at 0.63 mg/kg, po for 14 days measured on day 21; type: functional, organism-based; design: dose 0.63 mg/kg
How it was run: (§3)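 Guinea pig cutaneous candidosis. Compound dissolved in PEG 200, given by oral gavage once daily for 14 consecutive days; placebo group included. Read-out: ratio of infection-negative animals to total at day 21.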

[11] = system: Candida albicans; assay: Antifungal activity against Candida albicans B2630 infected in guinea pig cutaneous candidosis model at 2.5 mg/kg, po for 14 days measured on day 21; type: functional, organism-based; design: dose 2.5 mg/kg; how it was run: as §3
[12] = system: Candida albicans; assay: Antifungal activity against Candida albicans B2630 infected in guinea pig cutaneous candidosis model at 10 mg/kg, po for 14 days measured on day 21; type: functional, organism-based; design: dose 10 mg/kg; how it was run: as §3
[13] = system: Coccidioides immitis; assay: Antifungal activity against Coccidioides immitis infected in mouse coccidioidomycosis model assessed as cell killing activity at 40 mg/kg, po od for 2.5 weeks relative to control; type: functional
[14] = system: Microsporum canis; assay: Antifungal activity against Microsporum canis assessed as growth inhibition in sabouraud broth after 14 days; type: functional; how it was run: as §1
[15] = system: Trichophyton mentagrophytes; assay: Antifungal activity against Trichophyton mentagrophytes assessed as growth inhibition in sabouraud broth after 14 days; type: functional; how it was run: as §1
[16] = system: Trichophyton rubrum; assay: Antifungal activity against Trichophyton rubrum assessed as growth inhibition in sabouraud broth after 14 days; type: functional; how it was run: as §1
[17] = system: Cryptococcus neoformans; assay: Antifungal activity against Cryptococcus neoformans assessed as growth inhibition in sabouraud broth after 14 days; type: functional; how it was run: as §1
[18] = system: Candida tropicalis; assay: Antifungal activity against Candida tropicalis assessed as growth inhibition in sabouraud broth after 14 days; type: functional; how it was run: as §1
[19] = system: Candida albicans; assay: Antifungal activity against Candida albicans assessed as growth inhibition in sabouraud broth after 14 days; type: functional; how it was run: as §1
[20] = system: Aspergillus fumigatus; assay: Antifungal activity against Aspergillus fumigatus assessed as growth inhibition in sabouraud broth after 14 days; type: functional
[21] = system: Sporothrix schenckii; assay: Antifungal activity against Sporothrix schenckii assessed as growth inhibition in sabouraud broth after 14 days; type: functional; how it was run: as §1
[22] = system: Saprolegnia; assay: Antifungal activity against Saprolegnia Sp. assessed as growth inhibition in sabouraud broth after 14 days; type: functional; how it was run: as §1
[23] = system: Phialophora verrucosa; assay: Antifungal activity against Phialophora verrucosa assessed as growth inhibition in sabouraud broth after 14 days; type: functional; how it was run: as §1
[24] = system: Erysipelothrix rhusiopathiae; assay: Antifungal activity against Erysipelothrix insidiosa assessed as growth inhibition in sabouraud broth after 14 days; type: functional; how it was run: as §1
[25] = system: Staphylococcus haemolyticus; assay: Antifungal activity against Staphylococcus haemolyticus assessed as growth inhibition in sabouraud broth after 14 days; type: functional; how it was run: as §1
[26] = system: Streptococcus pyogenes; assay: Antifungal activity against Streptococcus pyogenes assessed as growth inhibition in sabouraud broth after 14 days; type: functional; how it was run: as §1
[27] = system: Microsporum canis; assay: Antifungal activity against Microsporum canis assessed as growth inhibition in sabouraud broth after 14 days in presence of 10% inactivated bovine serum; type: functional; how it was run: as §1
[28] = system: Trichophyton mentagrophytes; assay: Antifungal activity against Trichophyton mentagrophytes assessed as growth inhibition in sabouraud broth after 14 days in presence of 10% inactivated bovine serum; type: functional; how it was run: as §1

Compound: CC(=O)N1CCN(c2ccc(OCC3COC(Cn4ccnc4)(c4ccc(Cl)cc4Cl)O3)cc2)CC1 (racemic) [KETOCONAZOLE]
- GI [1]: 0.1 µg/mL
- GI [2]: 1 µg/mL
- GI [3]: 10 µg/mL
- GI [4]: 1 µg/mL
- Activity [5]: Active
- Activity [6]: Active
- Activity [7]: 100%
- Activity [8]: inactive
- Activity [9]: Active
- Activity [10]: inactive
- Activity [11]: Active
- Activity [12]: Active
- Activity [13]: >60%
- GI [14]: 10 µg/mL
- GI [15]: 0.1 µg/mL
- GI [16]: 1 µg/mL
- GI [17]: 1 µg/mL
- GI [18]: 1 µg/mL
- GI [19]: 10 µg/mL
- GI [20]: 100 µg/mL
- GI [21]: 1 µg/mL
- GI [22]: 1 µg/mL
- GI [23]: 1 µg/mL
- GI [24]: 10 µg/mL
- GI [25]: 100 µg/mL
- GI [26]: 10 µg/mL
- GI [27]: 1 µg/mL
- GI [28]: 0.1 µg/mL

Compound: Clc1ccc(COC(Cn2ccnc2)c2ccc(Cl)cc2Cl)c(Cl)c1 (configuration not stated) [MICONAZOLE]
- GI [1]: >10 µg/mL
- GI [2]: >10 µg/mL
- GI [3]: >10 µg/mL
- GI [4]: 10 µg/mL
- GI [14]: 1 µg/mL
- GI [15]: 0.01 µg/mL
- GI [16]: 1 µg/mL
- GI [17]: 1 µg/mL
- GI [18]: 1 µg/mL
- GI [19]: 10 µg/mL
- GI [20]: 10 µg/mL
- GI [21]: 1 µg/mL
- GI [22]: 10 µg/mL
- GI [23]: 100 µg/mL
- GI [24]: 0.01 µg/mL
- GI [25]: 10 µg/mL
- GI [26]: 0.01 µg/mL
- GI [27]: 10 µg/mL
- GI [28]: 0.1 µg/mL
